ChEMBL document CHEMBL5532695, “4-Trifluoromethyl bithiazoles as broad-spectrum antimicrobial agents for virus-related bacterial infections or co-infections” (RSC Med Chem, 2024)

Assays:
Pseudomonas aeruginosa = test: Synergistic antibacterial activity against Pseudomonas aeruginosa ATCC 27853 incubated for 18 to 24 hrs in presence of colistin by broth microdilution method; format: functional; settings: time 18-24 hrs
Streptococcus pyogenes [1] = test: Antibacterial activity against Streptococcus pyogenes ATCC 12344 assessed as reduction in microbial growth measured after 18 hrs by CLSI based broth microdilution method; format: functional
Summary of the method: (§1)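 MIC by CLSI broth microdilution in Mueller–Hinton medium, triplicate. Inoculum 5 × 10^4 CFU per well. Compounds taken up in DMSO (50 mg mL−1 stock) and diluted in medium. Read after 18 h at 35 ± 2 °C.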

Enterococcus faecalis [2] = test: Antibacterial activity against Enterococcus faecalis ATCC 29212 assessed as reduction in microbial growth measured after 18 hrs by CLSI based broth microdilution method; format: functional; summary of the method: as §1
Zika virus [3] = test: microbe, parasite or virus in culture; settings: Vero C1008, 72 h
rhinovirus A16 [4] = test: microbe, parasite or virus in culture; settings: Rhinovirus A, HeLa, 48 h
[5] = Cytotoxicity against african green monkey Vero E6 cells assessed as reduction in cell viability by MTT assay; format: toxicity, cell-based; settings: chlorocebus sabaeus, Vero E6 cells (Vero C1008)
Summary of the method: (§2)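 MTT viability on HeLa or VeroE6 cells, run in parallel with the antiviral assays. CC50 from variable-slope sigmoidal dose–response regression.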

enterovirus D68 [6] = test: microbe, parasite or virus in culture; settings: Enterovirus D, HeLa, 48 h
Bacillus subtilis [7] = test: Antibacterial activity against Bacillus subtilis ATCC 6633 assessed as reduction in microbial growth measured after 18 hrs by CLSI based broth microdilution method; format: functional; summary of the method: as §1
Klebsiella pneumoniae = test: Synergistic antibacterial activity against Klebsiella pneumoniae ATCC 13833 incubated for 18 to 24 hrs in presence of colistin by broth microdilution method; format: functional; settings: time 18-24 hrs
Escherichia coli = test: Synergistic antibacterial activity against Escherichia coli CCUGT incubated for 18 to 24 hrs in presence of colistin by broth microdilution method; format: functional; settings: time 18-24 hrs
Staphylococcus aureus [8] = test: Antibacterial activity against Staphylococcus aureus ATCC 25923 assessed as reduction in microbial growth measured after 18 hrs by CLSI based broth microdilution method; format: functional; summary of the method: as §1
[9] = target: Phosphatidylinositol 4-kinase beta (Homo sapiens, UniProt Q9UBF8); test: Inhibition of recombinant full length his tagged PI4KB (unknown origin) incubated for 10 mins in presence of ATP by ADP-glo kinase assay
Acinetobacter baumannii = test: Synergistic antibacterial activity against Acinetobacter baumannii ATCC 17978 incubated for 18 to 24 hrs in presence of colistin by broth microdilution method; format: functional; settings: time 18-24 hrs
[10] = Cytotoxicity against human HeLa cells assessed as reduction in cell viability by MTT assay; format: toxicity, cell-based; summary of the method: as §2
Bacillus subtilis [11] = test: Bactericidal activity against Bacillus subtilis ATCC 6633 assessed as reduction in microbial growth measured after 18 hrs by CLSI based broth microdilution method; format: functional
Summary of the method: (§3)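 MBC by CLSI broth microdilution in Mueller–Hinton medium, triplicate. Inoculum 5 × 10^4 CFU per well. Read after 18 h at 35 ± 2 °C.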

Zika virus [12] = settings: vero e6
Streptococcus pyogenes [13] = test: Bactericidal activity against Streptococcus pyogenes ATCC 12344 assessed as reduction in microbial growth measured after 18 hrs by CLSI based broth microdilution method; format: functional; summary of the method: as §3
Staphylococcus warneri [14] = test: Antibacterial activity against oxacillin-resistant Staphylococcus warneri SI-5/2011 assessed as reduction in microbial growth measured after 18 hrs by CLSI based broth microdilution method; format: functional
Summary of the method: (§4)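 Gram-positive clinical isolates; compounds dissolved in DMSO (50 mg mL−1 stock) and diluted in medium; MIC by CLSI broth microdilution in Mueller–Hinton medium, inoculum 5 × 10^4 CFU per well, read after 18 h at 35 ± 2 °C; triplicate.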

Enterococcus faecium [15] = test: Bactericidal activity against Vancomycin/teicoplanin resistant Enterococcus faecium SI-759 assessed as reduction in microbial growth measured after 18 hrs by CLSI based broth microdilution method; format: functional
Enterococcus faecium [16] = test: Bactericidal activity against Vancomycin resistant Enterococcus faecium SI-1831 assessed as reduction in microbial growth measured after 18 hrs by CLSI based broth microdilution method; format: functional
rhinovirus A16 [17] = settings: hela
Enterococcus faecalis [18] = test: Bactericidal activity against Enterococcus faecalis ATCC 29212 assessed as reduction in microbial growth measured after 18 hrs by CLSI based broth microdilution method; format: functional; summary of the method: as §3
Staphylococcus aureus [19] = test: Bactericidal activity against Staphylococcus aureus ATCC 25923 assessed as reduction in microbial growth measured after 18 hrs by CLSI based broth microdilution method; format: functional; summary of the method: as §3
[20] = system: Staphylococcus haemolyticus; test: Antibacterial activity against oxacillin-resistant Staphylococcus haemolyticus SI-6/2011 assessed as reduction in microbial growth measured after 18 hrs by CLSI based broth microdilution method; format: functional; summary of the method: as §4
enterovirus D68 [21] = settings: hela
[22] = system: Staphylococcus epidermidis; test: Bactericidal activity against linezolid-resistant Staphylococcus epidermidis SI-1266 assessed as reduction in microbial growth measured after 18 hrs by CLSI based broth microdilution method; format: functional
Staphylococcus aureus [23] = test: Bactericidal activity against methicillin-resistant Staphylococcus aureus ATCC 43300 assessed as reduction in microbial growth measured after 18 hrs by CLSI based broth microdilution method; format: functional
Enterococcus faecium [24] = test: Antibacterial activity against Vancomycin resistant Enterococcus faecium SI-3856B assessed as reduction in microbial growth measured after 18 hrs by CLSI based broth microdilution method; format: functional; summary of the method: as §4
Staphylococcus aureus [25] = test: Antibacterial activity against methicillin-resistant Staphylococcus aureus ATCC 43300 assessed as reduction in microbial growth measured after 18 hrs by CLSI based broth microdilution method; format: functional; summary of the method: as §4
[26] = system: Staphylococcus haemolyticus; test: Bactericidal activity against oxacillin-resistant Staphylococcus haemolyticus SI-6/2011 assessed as reduction in microbial growth measured after 18 hrs by CLSI based broth microdilution method; format: functional
Enterococcus faecium [27] = test: Antibacterial activity against Vancomycin/teicoplanin resistant Enterococcus faecium SI-759 assessed as reduction in microbial growth measured after 18 hrs by CLSI based broth microdilution method; format: functional; summary of the method: as §4
Enterococcus faecium [28] = test: Antibacterial activity against Vancomycin resistant Enterococcus faecium SI-1831 assessed as reduction in microbial growth measured after 18 hrs by CLSI based broth microdilution method; format: functional; summary of the method: as §4
[29] = system: Staphylococcus epidermidis; test: Antibacterial activity against linezolid-resistant Staphylococcus epidermidis SI-1266 assessed as reduction in microbial growth measured after 18 hrs by CLSI based broth microdilution method; format: functional; summary of the method: as §4
Staphylococcus warneri [30] = test: Bactericidal activity against oxacillin-resistant Staphylococcus warneri SI-5/2011 assessed as reduction in microbial growth measured after 18 hrs by CLSI based broth microdilution method; format: functional
Enterococcus faecium [31] = test: Bactericidal activity against Vancomycin resistant Enterococcus faecium SI-3856B assessed as reduction in microbial growth measured after 18 hrs by CLSI based broth microdilution method; format: functional

Phosphatidylinositol 4-kinase beta, sequence (Q9UBF8 whole entry): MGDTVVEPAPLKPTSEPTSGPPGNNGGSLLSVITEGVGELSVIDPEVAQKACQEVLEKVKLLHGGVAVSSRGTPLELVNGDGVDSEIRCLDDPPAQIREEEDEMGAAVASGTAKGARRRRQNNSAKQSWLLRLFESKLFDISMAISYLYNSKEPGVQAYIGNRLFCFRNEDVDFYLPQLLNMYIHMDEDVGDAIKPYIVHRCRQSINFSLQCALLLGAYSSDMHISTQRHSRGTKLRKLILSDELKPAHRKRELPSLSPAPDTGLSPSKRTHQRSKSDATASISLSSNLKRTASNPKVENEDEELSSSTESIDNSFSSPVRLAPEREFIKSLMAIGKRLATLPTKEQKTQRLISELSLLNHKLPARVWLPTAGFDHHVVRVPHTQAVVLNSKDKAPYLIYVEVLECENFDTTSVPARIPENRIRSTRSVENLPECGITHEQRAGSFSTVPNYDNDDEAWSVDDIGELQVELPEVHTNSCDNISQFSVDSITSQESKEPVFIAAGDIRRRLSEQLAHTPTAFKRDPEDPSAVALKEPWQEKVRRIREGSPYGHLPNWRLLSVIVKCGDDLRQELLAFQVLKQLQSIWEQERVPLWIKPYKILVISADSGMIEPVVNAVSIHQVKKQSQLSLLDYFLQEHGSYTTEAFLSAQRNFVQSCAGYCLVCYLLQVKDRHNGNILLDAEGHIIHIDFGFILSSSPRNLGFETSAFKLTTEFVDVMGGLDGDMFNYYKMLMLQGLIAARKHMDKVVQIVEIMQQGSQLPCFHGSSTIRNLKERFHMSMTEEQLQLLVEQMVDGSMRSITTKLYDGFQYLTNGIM

MIC (Streptococcus pyogenes [1]) [µg/mL]	MIC (Enterococcus faecalis [2]) [µg/mL]	IC50 (rhinovirus A16 [4]) [µM]	IC50 (enterovirus D68 [6]) [µM]	MIC (Bacillus subtilis [7]) [µg/mL]	MIC (Staphylococcus aureus [8]) [µg/mL]	IC50 [9]	Structure (SMILES)	MAC (Pseudomonas aeruginosa) [µg/mL]	CC50 [5] [µM]	MAC (Klebsiella pneumoniae) [µg/mL]	MAC (Escherichia coli) [µg/mL]	MAC (Acinetobacter baumannii) [µg/mL]	CC50 [10] [µM]	MBC (Bacillus subtilis [11]) [µg/mL]	IC50 (Zika virus [12])	MBC (Streptococcus pyogenes [13]) [µg/mL]	MIC (Staphylococcus warneri [14]) [µg/mL]	MBC (Enterococcus faecium [15]) [µg/mL]	MBC (Enterococcus faecium [16]) [µg/mL]	IC50 (rhinovirus A16 [17])	also measured
> 32	> 32	0.25	2.01	> 32	> 32	Not Active	COC(=O)c1cc(Nc2nc(-c3sc(NC(=O)C(C)(C)C)nc3C(F)(F)F)cs2)cc(C(F)(F)F)c1	>64	> 50	>64	>64	>64	47.3								IC50 (Zika virus [3]): 6.13 µM
16	> 32	9.77	10	32	> 32		CC(C)(C)C(=O)Nc1nc(C(F)(F)F)c(-c2csc(Nc3ccc(O)c(C(=O)O)c3)n2)s1	>64	> 50	>64	>64	>64	> 50	> 32	Not Active	> 32					
> 32	> 32			> 32	> 32	Not Active	O=C(O)c1cc(Nc2nc(-c3sc(NC(=O)c4ccccc4)nc3C(F)(F)F)cs2)cc(C(=O)O)c1	>64	> 50	>64	>64	>64	> 50		Not Active					Not Active	IC50 (enterovirus D68 [21]): Not Active

Further lines, the compound ahead of its results:

Structure (SMILES)	MIC (Streptococcus pyogenes [1]) [µg/mL]	MIC (Enterococcus faecalis [2]) [µg/mL]	IC50 (rhinovirus A16 [4]) [µM]	IC50 (enterovirus D68 [6]) [µM]	MIC (Bacillus subtilis [7]) [µg/mL]	MIC (Staphylococcus aureus [8]) [µg/mL]	IC50 [9]	MAC (Pseudomonas aeruginosa) [µg/mL]	CC50 [5] [µM]	MAC (Klebsiella pneumoniae) [µg/mL]	MAC (Escherichia coli) [µg/mL]	MAC (Acinetobacter baumannii) [µg/mL]	CC50 [10] [µM]	MBC (Bacillus subtilis [11]) [µg/mL]	IC50 (Zika virus [12])	MBC (Streptococcus pyogenes [13]) [µg/mL]	MIC (Staphylococcus warneri [14]) [µg/mL]	MBC (Enterococcus faecium [15]) [µg/mL]	MBC (Enterococcus faecium [16]) [µg/mL]	IC50 (rhinovirus A16 [17])	also measured
O=C(Nc1nc(C(F)(F)F)c(-c2csc(Nc3ccc(O)c(C(=O)O)c3)n2)s1)c1ccccc1	4	16			16	16	Not Active	>64	> 50	>64	>64	>64	> 50	> 32	Not Active	32	64	64	> 64	Not Active	MBC (Enterococcus faecalis [18]): > 32 µg/mL; MBC (Staphylococcus aureus [19]): 32 µg/mL; MIC [20]: 32 µg/mL; IC50 (enterovirus D68 [21]): Not Active; MBC [22]: 64 µg/mL; MBC (Staphylococcus aureus [23]): > 64 µg/mL; MIC (Enterococcus faecium [24]): 32 µg/mL; MIC (Staphylococcus aureus [25]): 32 µg/mL; MBC [26]: 64 µg/mL; MIC (Enterococcus faecium [27]): 16 µg/mL; MIC (Enterococcus faecium [28]): 32 µg/mL; MIC [29]: 32 µg/mL; MBC (Staphylococcus warneri [30]): 64 µg/mL; MBC (Enterococcus faecium [31]): > 64 µg/mL
CC(C)(C)C(=O)Nc1nc(C(F)(F)F)c(-c2csc(Nc3cc(C(=O)O)cc(C(F)(F)F)c3)n2)s1	4	32	9.52	4.18	16	16		>64	> 50	>64	>64	>64	> 50	16	Not Active	4	16	> 64	> 64		MBC (Enterococcus faecalis [18]): > 32 µg/mL; MBC (Staphylococcus aureus [19]): < 32 µg/mL; MIC [20]: 16 µg/mL; MBC [22]: 64 µg/mL; MBC (Staphylococcus aureus [23]): > 64 µg/mL; MIC (Enterococcus faecium [24]): 32 µg/mL; MIC (Staphylococcus aureus [25]): 8 µg/mL; MBC [26]: > 64 µg/mL; MIC (Enterococcus faecium [27]): 16 µg/mL; MIC (Enterococcus faecium [28]): 16 µg/mL; MIC [29]: 16 µg/mL; MBC (Staphylococcus warneri [30]): > 64 µg/mL; MBC (Enterococcus faecium [31]): > 64 µg/mL
